Results taken from PMC5028280 (Neuropharmacology, 2016).
Read-outs that look alike come from different tables or passages of the source.

Assays:
male ICR mice [1] = experiment: Functional observational battery; assay type: in vivo, mouse; details: i.v.; for FOB Home cage activity: doses with significant differences vs vehicle: CNS Activity domain, ↓ decrease vs vehicle, N = 6/dose; for FOB Forelimb placing: doses with significant differences vs vehicle / FOB Gait: doses with significant differences vs vehicle / FOB Muscle tone: doses with significant differences vs vehicle / FOB Posture: doses with significant differences vs vehicle: Muscle tone/Equilibrium domain; for FOB Approach response: doses with significant differences vs vehicle / FOB Startle response: doses with significant differences vs vehicle: Sensorimotor Reactivity domain
Outline: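 Male ICR mice, each given one dose only, n=6 per dose; housed at 20–22°C on a 12-h light/dark cycle with food ad libitum. Approach and startle after observer interference were scored as categorical measures. Each compound's vehicle group was pooled into one vehicle group, and each dose was compared with it. Tests: Fisher's exact (categorical), Kruskal-Wallis (ordinal), one-way ANOVA (continuous).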

5-HT2C = biological target: T1, 5-HT2C (Homo sapiens, UniProt P28335); experiment: NIMH PDSP secondary binding assay, 5-HT2C; details: read-out: 5-HT2C binding affinity Ki; mean of 3 replications
T1 sequence (P28335 33-458): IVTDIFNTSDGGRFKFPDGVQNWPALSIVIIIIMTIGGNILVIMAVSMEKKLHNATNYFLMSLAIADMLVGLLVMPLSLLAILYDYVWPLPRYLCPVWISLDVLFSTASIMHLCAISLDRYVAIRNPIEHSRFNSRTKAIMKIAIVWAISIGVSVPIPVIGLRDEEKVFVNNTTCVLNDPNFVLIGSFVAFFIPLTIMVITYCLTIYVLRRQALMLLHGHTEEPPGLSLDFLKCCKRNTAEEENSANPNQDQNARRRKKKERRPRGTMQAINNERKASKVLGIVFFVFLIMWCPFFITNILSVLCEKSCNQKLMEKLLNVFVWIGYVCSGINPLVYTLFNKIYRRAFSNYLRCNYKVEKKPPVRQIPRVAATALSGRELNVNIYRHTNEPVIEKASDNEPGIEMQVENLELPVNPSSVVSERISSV

hERG = hERG (Homo sapiens, UniProt Q12809); experiment: hERG channel assay; assay type: cell-based
Sequence of hERG (Q12809 whole entry): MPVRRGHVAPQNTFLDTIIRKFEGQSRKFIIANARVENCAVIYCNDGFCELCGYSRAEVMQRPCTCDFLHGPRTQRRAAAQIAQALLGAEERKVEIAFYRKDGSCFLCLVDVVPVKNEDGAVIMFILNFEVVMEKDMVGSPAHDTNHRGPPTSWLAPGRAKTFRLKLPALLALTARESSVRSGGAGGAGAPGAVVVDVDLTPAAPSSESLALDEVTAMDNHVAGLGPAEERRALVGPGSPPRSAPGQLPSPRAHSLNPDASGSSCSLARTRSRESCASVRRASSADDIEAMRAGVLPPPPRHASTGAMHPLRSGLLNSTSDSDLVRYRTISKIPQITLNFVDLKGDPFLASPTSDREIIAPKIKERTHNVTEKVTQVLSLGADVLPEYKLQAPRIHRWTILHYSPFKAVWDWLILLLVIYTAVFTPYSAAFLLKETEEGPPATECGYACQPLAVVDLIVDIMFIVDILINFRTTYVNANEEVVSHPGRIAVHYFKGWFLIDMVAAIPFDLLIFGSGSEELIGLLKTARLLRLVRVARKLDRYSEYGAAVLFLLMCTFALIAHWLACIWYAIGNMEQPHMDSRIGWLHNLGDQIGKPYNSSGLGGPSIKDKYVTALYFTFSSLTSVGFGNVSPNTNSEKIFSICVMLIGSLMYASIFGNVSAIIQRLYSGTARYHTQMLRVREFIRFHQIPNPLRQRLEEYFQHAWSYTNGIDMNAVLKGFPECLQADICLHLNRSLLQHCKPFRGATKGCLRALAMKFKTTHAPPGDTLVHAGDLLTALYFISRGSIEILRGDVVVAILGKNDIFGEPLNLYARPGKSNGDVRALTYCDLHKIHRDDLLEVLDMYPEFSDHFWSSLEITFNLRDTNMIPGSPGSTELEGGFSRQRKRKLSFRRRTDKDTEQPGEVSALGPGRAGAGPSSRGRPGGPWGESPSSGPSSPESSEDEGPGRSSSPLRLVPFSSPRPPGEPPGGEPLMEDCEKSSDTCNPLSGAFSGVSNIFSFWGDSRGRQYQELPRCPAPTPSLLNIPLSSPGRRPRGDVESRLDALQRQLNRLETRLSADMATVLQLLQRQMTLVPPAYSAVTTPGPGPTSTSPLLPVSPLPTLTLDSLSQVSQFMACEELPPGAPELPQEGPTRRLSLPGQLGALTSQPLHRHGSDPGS

5-HT2B [2] = biological target: T2, 5-HT2B (Homo sapiens, UniProt P41595); experiment: 5-HT2B antagonism functional assay; assay type: cell-based
T2 sequence (P41595 whole entry): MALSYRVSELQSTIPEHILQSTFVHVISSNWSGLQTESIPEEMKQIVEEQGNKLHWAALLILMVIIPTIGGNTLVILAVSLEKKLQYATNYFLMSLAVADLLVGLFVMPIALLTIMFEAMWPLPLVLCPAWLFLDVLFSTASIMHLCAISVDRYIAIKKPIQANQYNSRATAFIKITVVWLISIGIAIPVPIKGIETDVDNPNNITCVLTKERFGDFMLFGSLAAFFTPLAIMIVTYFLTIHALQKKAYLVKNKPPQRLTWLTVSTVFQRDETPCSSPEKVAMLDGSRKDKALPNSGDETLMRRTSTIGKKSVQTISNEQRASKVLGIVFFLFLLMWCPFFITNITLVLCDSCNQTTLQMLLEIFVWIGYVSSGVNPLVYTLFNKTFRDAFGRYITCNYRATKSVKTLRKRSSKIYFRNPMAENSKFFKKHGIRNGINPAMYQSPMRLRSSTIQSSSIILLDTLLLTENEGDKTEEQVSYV

5-HT2B [3] = biological target: T2, 5-HT2B; experiment: NIMH PDSP secondary binding assay, 5-HT2B
male ICR mice [4] = experiment: FOB, cannabinoid receptor antagonism of 3 mg/kg JWH-018 effects; assay type: in vivo, mouse
male C57/Bl6J mice [5] = experiment: Drug discrimination, mice trained to discriminate 0.3 mg/kg JWH-018 from vehicle; assay type: in vivo, mouse; details: for Response rates compared to vehicle: 1 mg/kg JWH-018, 10 mg/kg THC, JWH-073 across the dose range tested; for Fold less potent than JWH-018 in JWH-018 discrimination: from ED50 values; for ED50 for substitution for the 0.3 mg/kg JWH-018 training dose / Substitution for the 0.3 mg/kg JWH-018 training dose: i.p.; for ED50 for substitution for the 0.3 mg/kg JWH-018 training dose: 30 min before session; for Substitution for the 0.3 mg/kg JWH-018 training dose: percentage of responses on JWH-018-associated lever
[6] = Urinary metabolite identification; assay type: in vivo, mouse; details: II = glucuronic acid conjugate; X = identified
5-HT6 = 5-HT6 (Homo sapiens, UniProt P50406); experiment: NIMH PDSP secondary binding assay, 5-HT6; details: read-out: 5-HT6 binding affinity Ki; mean of 3 replications
Sequence of 5-HT6 (P50406 whole entry): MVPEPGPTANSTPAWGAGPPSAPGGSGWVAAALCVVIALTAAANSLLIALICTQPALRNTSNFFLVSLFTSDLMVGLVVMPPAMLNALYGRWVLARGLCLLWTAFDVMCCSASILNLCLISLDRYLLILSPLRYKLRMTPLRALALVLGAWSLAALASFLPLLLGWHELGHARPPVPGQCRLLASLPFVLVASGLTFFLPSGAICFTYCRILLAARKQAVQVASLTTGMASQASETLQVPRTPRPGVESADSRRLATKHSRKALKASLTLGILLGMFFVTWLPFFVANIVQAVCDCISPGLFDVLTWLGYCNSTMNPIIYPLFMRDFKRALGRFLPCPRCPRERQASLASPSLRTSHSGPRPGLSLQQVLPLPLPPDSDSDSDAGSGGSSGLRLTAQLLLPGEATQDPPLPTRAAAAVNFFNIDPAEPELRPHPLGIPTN
GABA: PBR = GABA: PBR (Rattus norvegicus, UniProt P16257); experiment: NIMH PDSP secondary binding assay, PBR; set-up: species or system human
Sequence of GABA: PBR (P16257 whole entry): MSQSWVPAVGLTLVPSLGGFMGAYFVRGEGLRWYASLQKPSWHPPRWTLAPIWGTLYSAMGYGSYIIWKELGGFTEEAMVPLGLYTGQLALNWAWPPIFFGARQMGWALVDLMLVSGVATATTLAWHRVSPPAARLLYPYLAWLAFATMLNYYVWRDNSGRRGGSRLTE

male C57/Bl6J mice [7] = experiment: Drug discrimination, mice trained to discriminate 5.6 mg/kg THC from vehicle; assay type: in vivo, mouse
[8] = Autonomic Effects domain, categorical, ---- no significant effect
[9] = CNS Excitability domain, ↑ increase vs vehicle, ---- no significant effect
[10] = categorical, ---- no significant effect
[11] = inhibition of hERG channels, mean of 3 replicates
[12] = read-out: hERG Channels EC50, inhibition of hERG channels, mean of 3 replicates
[13] = read-out: 5-HT2B Antagonism IC50, mean of 3 replicates
[14] = read-out: 5-HT2B binding affinity Ki, mean of 3 replications

Molecule	FOB Home cage activity: doses with significant differences vs vehicle (male ICR mice [1])	FOB Tonus: doses with significant differences vs vehicle (male ICR mice [1]; [9])	FOB Forelimb placing: doses with significant differences vs vehicle (male ICR mice [1]; [10])	FOB Gait: doses with significant differences vs vehicle (male ICR mice [1]; [10])	FOB Muscle tone: doses with significant differences vs vehicle (male ICR mice [1]; [10])	FOB Posture: doses with significant differences vs vehicle (male ICR mice [1]; [10])	FOB Approach response: doses with significant differences vs vehicle (male ICR mice [1]; [10])	FOB Startle response: doses with significant differences vs vehicle (male ICR mice [1]; [10])	hERG Channels Emax (hERG; [11])	EC50 (hERG; [12])	5-HT2B Antagonism Emax (5-HT2B [2]; mean of 3 replicates)	IC50 (5-HT2B [2]; [13])	Ki (5-HT2B [3]; [14])	FOB Tail elevation: doses with significant differences vs vehicle (male ICR mice [1]; [9])	Response rates compared to vehicle (male C57/Bl6J mice [5])	Substitution for the 0.3 mg/kg JWH-018 training dose (male C57/Bl6J mice [5])	further results
CCCCCn1cc(C(=O)Cc2ccccc2)c2ccccc21 [JWH-167]	↓ (3-30) mg/kg	↑ (10) mg/kg	(10-30) mg/kg	(3-30) mg/kg	(3-30) mg/kg	(1-30) mg/kg	(3-30) mg/kg	(3-30) mg/kg	81%	13.8 µM	100%	47.7 µM	1.25 µM				FOB Exophthalmus: doses with significant differences vs vehicle (male ICR mice [1]; [8]): (1) mg/kg; FOB Piloerection: doses with significant differences vs vehicle (male ICR mice [1]; [8]): (10-30) mg/kg; Ki (5-HT2C): 4.82 µM
SR144528 [reference compound]																	FOB selected measures, antagonist 3 mg/kg i.p. plus vehicle (male ICR mice [4]; rimonabant/vehicle and SR144528/vehicle groups, all mice): Normal responses
CCCCCc1cc(O)c2c(c1)OC(C)(C)[C@@H]1CCC(C)=C[C@@H]21 [THC, Δ^9-tetrahydrocannabinol, reference compound]	↓ (0.3-10) mg/kg					(3-10) mg/kg							0.765 µM	↑ (3) mg/kg	significantly decreased response rates	fully and dose-dependently substituted	Fold less potent than JWH-018 in JWH-018 discrimination (male C57/Bl6J mice [5]): ~10 fold; ED50 for substitution for the 0.3 mg/kg JWH-018 training dose (male C57/Bl6J mice [5]): 4.08 µmol/kg
CCCCCn1cc(C(=O)c2ccc(CC)c3ccccc23)c2ccccc21 [JWH-210]	↓ (0.1-3) mg/kg			(0.1-3) mg/kg	(0.3-3) mg/kg	(0.1-3) mg/kg		(0.3-3) mg/kg	lacked efficacy		100%	2870 µM					FOB Exophthalmus: doses with significant differences vs vehicle (male ICR mice [1]; [8]): (0.3) mg/kg; Monohydroxylation metabolite in urine, phase II [6]: no monohydroxyl glucuronide was observed; hERG Channels EC50 (hERG; [11]): Not active
CCCCn1cc(C(=O)c2cccc3ccccc23)c2ccccc21 [JWH-073]	↓ (0.3-3) mg/kg		(0.3) mg/kg	(0.3-3) mg/kg	(1-3) mg/kg	(1-3) mg/kg	(1-3) mg/kg	(3) mg/kg	59%	9.71 µM	100%	19.3 µM	0.184 µM	↑ (1) mg/kg	significant decreases were not observed	fully and dose-dependently substituted	Fold less potent than JWH-018 in JWH-018 discrimination (male C57/Bl6J mice [5]): about 5 fold; ED50 for substitution for the 0.3 mg/kg JWH-018 training dose (male C57/Bl6J mice [5]): 2.11 µmol/kg
CCCCCn1cc(C(=O)c2ccc(OC)c3ccccc23)c2ccccc21 [JWH-081]	↓ (0.1-1) mg/kg			(0.3-1) mg/kg	(0.3) mg/kg	(0.3-1) mg/kg	(1) mg/kg	(1) mg/kg	lacked efficacy								hERG Channels EC50 (hERG; [11]): Not active; 5-HT2B Antagonism IC50 (5-HT2B [2]; mean of 3 replicates): Not active
Cc1c(C(=O)NN2CCCCC2)nn(-c2ccc(Cl)cc2Cl)c1-c1ccc(Cl)cc1 [rimonabant]																	Response rates in antagonism tests (male C57/Bl6J mice [5]; 3 mg/kg antagonist with vehicle or 0.3 mg/kg JWH-018): significantly decreased
O=C(c1cccc2ccccc12)c1cn(CCCCCF)c2ccccc12 [AM-2201]	↓ (0.03-1) mg/kg	↑ (0.3-1) mg/kg			(0.1-1) mg/kg	(0.03-1) mg/kg	(0.1-1) mg/kg		70%	3.35 µM	100%	23.9 µM	0.192 µM				Ki (5-HT6): 0.693 µM
CCCCCn1cc(C(=O)c2cccc3ccccc23)c2ccccc21 [JWH-018, 1-pentyl-3-(1-naphthoyl)indole]	↓ (0.1-3) mg/kg	↑ (1) mg/kg	(3) mg/kg	(0.1-3) mg/kg	(0.1-3) mg/kg	(0.1-3) mg/kg	(0.3-3) mg/kg	(3) mg/kg	Full efficacy					↑ (1) mg/kg	significantly decreased response rates	fully and dose-dependently substituted	Muscle tone in FOB antagonism study (male ICR mice [4]; 3 mg/kg JWH-018 i.v. alone, or co-administration of 3 mg/kg rimonabant i.p.): Hypertonia; FOB Clonus: doses with significant differences vs vehicle (male ICR mice [1]; [9]): ↑ (0.3) mg/kg; Responding on the JWH-018-associated lever at the training dose (male C57/Bl6J mice [5]; 0.3 mg/kg JWH-018): > 85%; Ki (GABA: PBR): 0.673 µM; EC50 (hERG): 236 µM; Emax (hERG; human, stably transfected cell line expressing hERG channels): 100%; IC50 (5-HT2B [2]): 33.2 µM; Emax (5-HT2B [2]; read-out: 5-HT2B Antagonism Emax): 100%; Ki (5-HT2B [3]): 0.316 µM
CN1CCN2c3ccccc3Cc3ccccc3C2C1 (centres unmarked) [mianserin]																failed to substitute for or antagonize	Responding on the JWH-018 lever, 3 mg/kg mianserin co-administered with 0.3 mg/kg JWH-018 (male C57/Bl6J mice [5]; compared to 0.3 mg/kg JWH-018 alone): significantly decreased; Responding on the JWH-018 lever, 3 mg/kg mianserin (plus vehicle) (male C57/Bl6J mice [5]; compared to vehicle alone): significantly increased; Substitution of the JWH-018 training dose (0.3 mg/kg), mianserin at doses up 1 mg/kg (male C57/Bl6J mice [5]; mianserin plus 0.3 mg/kg JWH-018): not altered; Overall response rate, mianserin 1 and 3 mg/kg administered with JWH-018 (male C57/Bl6J mice [5]; mouse, in vivo): significantly suppressed; Percentage of THC-lever responding, mianserin 0.1, 0.3, and 3 mg/kg (male C57/Bl6J mice [7]; co-administered with either vehicle or 5.6 mg/kg THC): did not alter this pattern; Percentage of THC-lever responding, 1 mg/kg mianserin plus 5.6 mg/kg THC (male C57/Bl6J mice [7]; compared to 5.6 mg/kg THC alone): significantly lower; Substitution for THC in mice trained to discriminate THC (male C57/Bl6J mice [7]; mianserin tested alone, i.p.): did not substitute; Overall responding on both levers (response rate), 3 mg/kg mianserin (male C57/Bl6J mice [7]; with vehicle or THC): significantly suppressed
